Experimental data pooled from the literature.
Compare with care: the assays were run in different laboratories.
Target: Platelet-derived growth factor receptor beta (PDGFRB, Homo sapiens, UniProt P09619)

Compound | observed | method | concentration | remaining binding [%]
CNC(=O)Nc1ccc2c(c1)[C@@]1(CC2)OC(=O)N(CC(=O)N(Cc2ccc(F)cc2)[C@@H](C)C(F)(F)F)C1=O | cell-free assay | competition with immobilised ligand | 1 µM | 87
CN(c1nccc(-c2cnn3ncccc23)n1)C1CC1 | binding | – | 1 µM | 98
CC(=O)N1CCC(c2ccc(C(=O)NC(=N)N)cc2C(F)(F)F)CC1 | cell-free assay | competition with immobilised ligand | 1 µM | 100
CN(C)c1nccc(-c2cnn3ncccc23)n1 | binding | – | 1 µM | 100
CS(=O)(=O)NCC[C@H](NC(=O)c1cncc2c1cnn2-c1ccc(F)cc1)c1ccnc(S(C)(=O)=O)c1 | cell-free assay | competition with immobilised ligand | 1 µM | 100
CC(C)(C)c1ccc(-c2nc(CBr)nn2-c2cccc(O)c2)cc1 | cell-free assay | competition with immobilised ligand | 10 µM | 86
O=C(Nc1cnc(Oc2ccc(F)cc2)nc1)N1CCc2ncccc2[C@@H]1c1ccc(F)cc1 | cell-free assay | competition with immobilised ligand | 1 µM | 100
O=C(c1ccc(Nc2ncc(Cl)c(-c3cc4ccccc4s3)n2)cc1)N1CCC(N2CCCC2)CC1 | binding | competition with immobilised ligand | 1 µM | 1.9
C[C@@H]1CN(c2cc(-c3n[nH]c4ccc(OC5(C)CC5)cc34)ncn2)C[C@H](C)O1 | cell-free assay | competition with immobilised ligand | 0.1 µM | 73
CN(CCCC(F)(F)F)c1nccc(-c2cnn3ncccc23)n1 | binding | – | 1 µM | 95
C[C@@H]1CN(c2ccc3ncc(-c4ccc5[nH]nc(C6CC6)c5c4)n3n2)C[C@H](C)O1 | binding | competition with immobilised ligand | 0.5 µM | 12
CNC(=O)[C@@H]1CC[C@@H](n2c(-c3ccc4cnccc4c3)nc3ccc(C(=O)NCc4cccc(C(N)=O)c4)cc32)C1 | binding | competition with immobilised ligand | 1 µM | 100
Cc1cnc(Nc2ccc(C(=O)N3CCC(N4CCCC4)CC3)cc2)nc1-c1cc2ccccc2s1 | binding | competition with immobilised ligand | 1 µM | 0.4
Cc1cnn2ncc(-c3ccnc(N(C)C)n3)c2c1 | binding | – | 1 µM | 100
C[C@@H](c1ccc(-n2cnc3c(N)ncnc32)cc1)N1CCc2nn(C)c(Cc3ccccc3)c2C1=O | binding | competition with immobilised ligand | 0.1 µM | 17
COC(=O)Nc1nc2ccc(C(=O)c3ccccc3)cc2[nH]1 | cell-free assay | competition with immobilised ligand | 10 µM | 3.2
N[C@H]1CCN(c2nccc(-c3cnn4ncccc34)n2)C1 | binding | – | 1 µM | 93
CC(=O)C1=C(C)N(c2cccc(C(F)(F)F)c2)C(=O)N[C@@H]1c1ccc(C#N)nc1 | cell-free assay | competition with immobilised ligand | 1 µM | 94
CCN(CC)CCCCNc1ncc2cc(-c3cc(OC)cc(OC)c3)c(NC(=O)NC(C)(C)C)nc2n1 | cell-free assay | competition with immobilised ligand | 1 µM | 38
CC(=O)Nc1c(C(C)=O)c(=O)n(C)c2nc(-c3ccc(Cl)cc3Cl)c(-c3ccc(Cl)cc3)cc12 | cell-free assay | competition with immobilised ligand | 1 µM | 100
c1cncc(-c2cccc(Nc3nccc(NC4CCCCC4)n3)c2)c1 | binding | competition with immobilised ligand | 10 µM | 0
C=CC(=O)N1CCC(C(=O)NCC(=O)N2CCN(c3nc(-c4cnc(N)nc4C(F)F)nc(N4CCOCC4)n3)CC2)CC1 | binding | competition with immobilised ligand | 1 µM | 100
O=C(Nc1c[nH]nc1C(=O)NC1CCNCC1)c1cc(F)cc(F)c1 | binding | competition with immobilised ligand | 1 µM | 100
c1cnn2ncc(-c3ccnc(N4CCC45COC5)n3)c2c1 | binding | – | 1 µM | 78
O=C(NCCCN1CCOCC1)c1ccc(Nc2ncc(Cl)c(-c3ccc(Cl)s3)n2)cc1 | binding | competition with immobilised ligand | 1 µM | 0.05
